pIC50: −log10 of the molar value. Active and inactive are the calls of the source. No cut-off for these calls is given here.
Tests used:
[1] = Growth inhibition of human Molt4/C8 cells after 3 days; assay type: functional, cell-based; conditions: MOLT-4, 72 h
Outline: (§1)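 Human CEM and Molt 4/C8 T-lymphocytes were grown for three days with or without serial dilutions of the compound. IC50 is the concentration that inhibits cell growth by 50%.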

[2] = system: CCRF-CEM; test: Growth inhibition of human CEM cells after 3 days; assay type: functional, cell-based; conditions: 72 h; outline: as §1
[3] = biological target: T1, ATP-dependent translocase ABCB1 (Homo sapiens, UniProt P08183); test: Reversal of P-glycoprotein-mediated multidrug resistance in human MDR1 gene transfected mouse L5178Y cells assessed as fluorescence activity ratio at 20 uM by rhodamine 123 accumulation assay; assay type: cell-based
T1 sequence (P08183 whole entry): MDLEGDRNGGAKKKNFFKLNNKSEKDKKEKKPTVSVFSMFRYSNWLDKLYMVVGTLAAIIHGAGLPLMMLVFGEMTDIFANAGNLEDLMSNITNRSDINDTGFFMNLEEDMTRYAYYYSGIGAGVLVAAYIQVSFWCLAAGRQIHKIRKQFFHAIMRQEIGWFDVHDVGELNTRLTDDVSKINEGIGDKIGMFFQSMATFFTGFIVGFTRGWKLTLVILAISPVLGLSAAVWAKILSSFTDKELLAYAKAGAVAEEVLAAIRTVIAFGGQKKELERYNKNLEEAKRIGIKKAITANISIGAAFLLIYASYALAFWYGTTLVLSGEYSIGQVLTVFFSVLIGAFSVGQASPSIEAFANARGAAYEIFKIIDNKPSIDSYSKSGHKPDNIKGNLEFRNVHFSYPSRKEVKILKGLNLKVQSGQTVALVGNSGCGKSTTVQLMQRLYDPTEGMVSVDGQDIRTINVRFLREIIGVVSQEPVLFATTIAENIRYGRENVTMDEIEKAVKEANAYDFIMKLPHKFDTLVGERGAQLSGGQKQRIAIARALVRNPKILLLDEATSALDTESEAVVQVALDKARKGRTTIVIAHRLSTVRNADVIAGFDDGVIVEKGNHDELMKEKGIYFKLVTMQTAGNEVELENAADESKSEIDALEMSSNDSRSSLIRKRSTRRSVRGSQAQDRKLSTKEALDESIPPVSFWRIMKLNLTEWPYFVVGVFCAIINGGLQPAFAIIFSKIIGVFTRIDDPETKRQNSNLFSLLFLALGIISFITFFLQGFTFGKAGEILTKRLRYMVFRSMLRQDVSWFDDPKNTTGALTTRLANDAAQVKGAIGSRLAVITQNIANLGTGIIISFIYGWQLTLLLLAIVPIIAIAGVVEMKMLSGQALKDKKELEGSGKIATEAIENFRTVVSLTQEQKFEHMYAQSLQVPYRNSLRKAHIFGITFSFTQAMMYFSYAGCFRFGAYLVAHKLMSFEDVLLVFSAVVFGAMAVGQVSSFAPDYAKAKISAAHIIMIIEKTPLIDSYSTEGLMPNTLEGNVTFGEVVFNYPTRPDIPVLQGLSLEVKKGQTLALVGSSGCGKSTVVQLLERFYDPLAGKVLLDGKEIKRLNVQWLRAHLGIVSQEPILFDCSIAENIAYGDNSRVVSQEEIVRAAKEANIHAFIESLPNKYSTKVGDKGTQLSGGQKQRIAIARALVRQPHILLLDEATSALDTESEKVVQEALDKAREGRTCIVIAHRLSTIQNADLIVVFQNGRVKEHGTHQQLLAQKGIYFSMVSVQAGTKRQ
Outline: (§2)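 Murine L-5178Y lymphoma cells transfected with human MDR1 gene (P-gp-overexpressing), alongside parental cells, treated or untreated with compound; rhodamine 123 accumulation measured by fluorescence; FAR = ratio of fluorescence intensity in treated versus untreated cells, values above 1 taken as MDR reversal.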

[4] = biological target: T1, ATP-dependent translocase ABCB1; test: Reversal of P-glycoprotein-mediated multidrug resistance in human MDR1 gene transfected mouse L5178Y cells assessed as fluorescence activity ratio at 200 uM by rhodamine 123 accumulation assay; assay type: cell-based; outline: as §2
[5] = Cytotoxicity against human HGF cells after 48 hrs; assay type: cell-based
[6] = Cytotoxicity against human HPC cells after 48 hrs; assay type: cell-based
[7] = Cytotoxicity against human HPLF cells after 48 hrs; assay type: cell-based
[8] = system: HL-60; test: Cytotoxicity against human HL60 cells after 48 hrs; assay type: functional; conditions: HL-60, 48 h
[9] = system: HSC-2; test: Cytotoxicity against human HSC2 cells after 48 hrs; assay type: functional; conditions: HSC-2, 48 h
[10] = system: HSC-3; test: Cytotoxicity against human HSC3 cells after 48 hrs; assay type: functional; conditions: HSC-3, 48 h
[11] = system: HSC-4; test: Cytotoxicity against human HSC4 cells after 48 hrs; assay type: functional; conditions: HSC-4, 48 h
[12] = system: CCRF-CEM; test: Growth inhibition of human CCRF-CEM cells at 10 uM; assay type: functional, cell-based
Outline: (§3)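 Human tumor cell line panel (59 lines across leukemia, melanoma, non-small cell lung, colon, CNS, ovarian, renal, prostate, breast) treated at a single 10 uM concentration; growth inhibition recorded per line.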

[13] = system: HL-60; test: Growth inhibition of human HL60 cells at 10 uM; assay type: functional, cell-based; outline: as §3
[14] = system: K562; test: Growth inhibition of human K562 cells at 10 uM; assay type: functional, cell-based; outline: as §3
[15] = system: RPMI8266; test: Growth inhibition of human […] cells at 10 uM; assay type: functional, cell-based; outline: as §3
[16] = system: A549; test: Growth inhibition of human A549 cells at 10 uM; assay type: functional, cell-based; outline: as §3
[17] = system: EKVX; test: Growth inhibition of human EKVX cells at 10 uM; assay type: functional, cell-based; outline: as §3
[18] = system: HOP-92; test: Growth inhibition of human HOP92 cells at 10 uM; assay type: functional, cell-based; outline: as §3
[19] = system: NCI-H23; test: Growth inhibition of human NCI-H23 cells at 10 uM; assay type: functional, cell-based; outline: as §3
[20] = system: NCI-H460; test: Growth inhibition of human NCI-H460 cells at 10 uM; assay type: functional, cell-based; outline: as §3
[21] = system: NCI-H522; test: Growth inhibition of human NCI-H522 cells at 10 uM; assay type: functional, cell-based; outline: as §3
[22] = system: HCC 2998; test: Growth inhibition of human HCC2998 cells at 10 uM; assay type: functional, cell-based; outline: as §3
[23] = system: HCT-116; test: Growth inhibition of human HCT116 cells at 10 uM; assay type: functional, cell-based; outline: as §3
[24] = system: HCT-15; test: Growth inhibition of human HCT15 cells at 10 uM; assay type: functional, cell-based; outline: as §3
[25] = system: SW-620; test: Growth inhibition of human SW620 cells at 10 uM; assay type: functional, cell-based; outline: as §3
[26] = system: SF-295; test: Growth inhibition of human SF295 cells at 10 uM; assay type: functional, cell-based; outline: as §3
[27] = system: SNB-75; test: Growth inhibition of human SNB75 cells at 10 uM; assay type: functional, cell-based; outline: as §3
[28] = system: U-251; test: Growth inhibition of human U251 cells at 10 uM; assay type: functional, cell-based; outline: as §3
[29] = system: LOX IMVI; test: Growth inhibition of human LOXIMVI cells at 10 uM; assay type: functional, cell-based; outline: as §3
[30] = system: M14; test: Growth inhibition of human M14 cells at 10 uM; assay type: functional, cell-based; outline: as §3
[31] = system: UACC-62; test: Growth inhibition of human UACC62 cells at 10 uM; assay type: functional, cell-based; outline: as §3
[32] = system: IGROV-1; test: Growth inhibition of human IGROV1 cells at 10 uM; assay type: functional, cell-based; outline: as §3
[33] = system: OVCAR-3; test: Growth inhibition of human OVCAR-3 cells at 10 uM; assay type: functional, cell-based; outline: as §3
[34] = system: OVCAR-4; test: Growth inhibition of human OVCAR4 cells at 10 uM; assay type: functional, cell-based; outline: as §3
[35] = system: OVCAR-8; test: Growth inhibition of human OVCAR8 cells at 10 uM; assay type: functional, cell-based; outline: as §3
[36] = system: A498; test: Growth inhibition of human A498 cells at 10 uM; assay type: functional, cell-based; outline: as §3
[37] = system: CAKI-1; test: Growth inhibition of human Caki1 cells at 10 uM; assay type: functional, cell-based; outline: as §3
[38] = system: RXF 393; test: Growth inhibition of human RXF393 cells at 10 uM; assay type: functional, cell-based; outline: as §3
[39] = system: UO-31; test: Growth inhibition of human UO31 cells at 10 uM; assay type: functional, cell-based; outline: as §3
[40] = system: PC-3; test: Growth inhibition of human PC3 cells at 10 uM; assay type: functional, cell-based; outline: as §3
[41] = system: DU-145; test: Growth inhibition of human DU145 cells at 10 uM; assay type: functional, cell-based; outline: as §3
[42] = system: MCF7; test: Growth inhibition of human MCF7 cells at 10 uM; assay type: functional, cell-based; outline: as §3
[43] = system: NCI/ADR-RES; test: Growth inhibition of human NCI/ADR-RES cells at 10 uM; assay type: functional, cell-based; outline: as §3
[44] = system: MDA-MB-468; test: Growth inhibition of human MDA-MB-468 cells at 10 uM; assay type: functional, cell-based; outline: as §3
[45] = system: Hs-578T; test: Growth inhibition of human Hs 578T cells at 10 uM; assay type: functional, cell-based; outline: as §3
[46] = system: MDA-MB-435; test: Growth inhibition of human MDA-MB-435 cells at 10 uM; assay type: functional, cell-based; outline: as §3
[47] = system: T47D; test: Growth inhibition of human T47D cells at 10 uM; assay type: functional, cell-based; outline: as §3

Structure (SMILES): COc1ccc(/C=C/C(=O)c2c(C)[n+]([O-])c3ccccc3[n+]2[O-])cc1
- pIC50 [1]: 4.59
- pIC50 [2]: 4.56
- Ratio [3]: 4.25
- Ratio [4]: 31.7
- CC50 at 48 h [5]: 52 µM
- CC50 at 48 h [6]: 92 µM
- CC50 at 48 h [7]: 93 µM
- CC50 [8]: 16 µM
- CC50 [9]: 20 µM
- CC50 [10]: 23 µM
- CC50 [11]: 11 µM
- growth inhibition (GI) [12]: Active
- growth inhibition (GI) [13]: Active
- growth inhibition (GI) [14]: Active
- growth inhibition (GI) [15]: Active
- growth inhibition (GI) [16]: Active
- growth inhibition (GI) [17]: Active
- growth inhibition (GI) [18]: Active
- growth inhibition (GI) [19]: Active
- growth inhibition (GI) [20]: Active
- growth inhibition (GI) [21]: Active
- growth inhibition (GI) [22]: Active
- growth inhibition (GI) [23]: Active
- growth inhibition (GI) [24]: Active
- growth inhibition (GI) [25]: Active
- growth inhibition (GI) [26]: Active
- growth inhibition (GI) [27]: Active
- growth inhibition (GI) [28]: Active
- growth inhibition (GI) [29]: Active
- growth inhibition (GI) [30]: Active
- growth inhibition (GI) [31]: Active
- growth inhibition (GI) [32]: Active
- growth inhibition (GI) [33]: Active
- growth inhibition (GI) [34]: Active
- growth inhibition (GI) [35]: Active
- growth inhibition (GI) [36]: Active
- growth inhibition (GI) [37]: Active
- growth inhibition (GI) [38]: Active
- growth inhibition (GI) [39]: Active
- growth inhibition (GI) [40]: Active
- growth inhibition (GI) [41]: Active
- growth inhibition (GI) [42]: Active
- growth inhibition (GI) [43]: Active
- growth inhibition (GI) [44]: Active
- growth inhibition (GI) [45]: Active
- growth inhibition (GI) [46]: Active
- growth inhibition (GI) [47]: Active

Structure (SMILES): COc1cc(/C=C/C(=O)c2c(C)[n+]([O-])c3ccccc3[n+]2[O-])cc(OC)c1OC
- pIC50 [1]: 5.26
- pIC50 [2]: 5.28
- Ratio [3]: 8.15
- Ratio [4]: 41.9
- CC50 at 48 h [5]: 35 µM
- CC50 at 48 h [6]: 31 µM
- CC50 at 48 h [7]: 33 µM
- CC50 [8]: 1.9 µM
- CC50 [9]: 7.8 µM
- CC50 [10]: 6.6 µM
- CC50 [11]: 6.5 µM

Structure (SMILES): Cc1c(C(=O)/C=C/c2ccc(Cl)cc2)[n+]([O-])c2ccccc2[n+]1[O-]
- pIC50 [1]: 5.11
- pIC50 [2]: 4.80
- Ratio [3]: 2.63
- Ratio [4]: 5.97
- CC50 at 48 h [5]: 27 µM
- CC50 at 48 h [6]: 21 µM
- CC50 at 48 h [7]: 12 µM
- CC50 [8]: 11 µM
- CC50 [9]: 13 µM
- CC50 [10]: 38 µM
- CC50 [11]: 19 µM

Structure (SMILES): Cc1ccc(/C=C/C(=O)c2c(C)[n+]([O-])c3ccccc3[n+]2[O-])cc1
- pIC50 [1]: 5.08
- pIC50 [2]: 4.65
- Ratio [3]: 9.79
- Ratio [4]: 27.2
- CC50 at 48 h [5]: 32 µM
- CC50 at 48 h [6]: 40 µM
- CC50 at 48 h [7]: 23 µM
- CC50 [8]: 4.1 µM
- CC50 [9]: 8.4 µM
- CC50 [10]: 14 µM
- CC50 [11]: 11 µM

Structure (SMILES): Cc1c(C(=O)/C=C/c2ccccc2)[n+]([O-])c2ccccc2[n+]1[O-]
- pIC50 [1]: 5.17
- pIC50 [2]: 5.23
- Ratio [3]: 10.9
- Ratio [4]: 36.8
- CC50 at 48 h [5]: 32 µM
- CC50 at 48 h [6]: 36 µM
- CC50 at 48 h [7]: 35 µM
- CC50 [8]: 4.1 µM
- CC50 [9]: 8.4 µM
- CC50 [10]: 9.7 µM
- CC50 [11]: 9.6 µM
